This note sets out measurements from ChEMBL document CHEMBL3526126, “Amide hydrolysis of a novel chemical series of microsomal prostaglandin E synthase-1 inhibitors induces kidney toxicity in the rat” (Drug Metab Dispos, 2013).

For data set [1], the system named is Rattus norvegicus. The data set can be described thus: Drug level in Wistar Hannover rat treated with [14C]-AZ'7847 at 500 umol/kg, po qd administered for 7 days measured on day 7 by radio monitoring method. The data set is classed as ADME, organism-based. The conditions noted are these: in vivo, 168 h.
Data set [2] can be described thus: Solubility in rat urine at pH 7 after 5 hrs. The class given is physicochemical. The gist of the method: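 Samples in rat urine at pH 7.0 were incubated at 37°C for 5 hours. They were analysed by HPLC on a C18 column with photodiode array and single mass detection.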
The nature of data set [3]: Cmax in Sprague-Dawley rat at 500 umol/kg, po qd administered for 7 days measured on day 7. The data set is classed as ADME, organism-based. Set-up: dose 500 umol/kg, route oral. The conditions noted are these: in vivo. The essentials:
(§1)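 Toxicity study 2: 2 female satellite rats per dose group. Dosing was once daily by oral gavage (10 ml/kg) for 7 days. Tail-vein EDTA blood was taken at 2, 4, 6, 7 and 24 h on day 1 and on day 7, then chilled and centrifuged to plasma. Parent and M1 were quantified by LC-MS/MS, with M1 measured in negative electrospray mode.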

Data set [4] can be described thus: AUC (0 to 24 hrs) in Sprague-Dawley rat at 500 umol/kg, po qd administered for 7 days measured on day 7. Further details: dose 500 umol/kg, time < 24 hr, route oral. The class given is ADME, organism-based. The conditions noted are these: plasma. The gist of the method:
as §1

The nature of data set [5]: Cmax in Sprague-Dawley rat at 2000 umol/kg, po qd administered for 7 days measured on day 7. The data set is classed as ADME, organism-based. Further details: dose 2000 umol/kg, route oral. The conditions noted are these: in vivo. The essentials: as §1
A short description of data set [6]: AUC (0 to 24 hrs) in Sprague-Dawley rat at 2000 umol/kg, po qd administered for 7 days measured on day 7. Set-up: time < 24 hr, dose 2000 umol/kg, route oral. The class given is ADME, organism-based. The conditions noted are these: plasma. The essentials:
as §1

The test system of data set [7] is Rattus norvegicus. The data set is described as follows: Toxicity in Wistar Hannover rat kidney assessed as increase in plasma urea level at 500 to 2000 umol/kg, po qd administered for 7 days measured on day 7. The data set is classed as organism-based. The conditions noted are these: in vivo, 168 h. The gist of the method: (§2)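 Wistar Hannover rats, about 8 weeks old, were acclimatized about 2 weeks and randomized by body weight. Dosing was by oral gavage (10 ml/kg) once daily for 7 days, with vehicle controls. At the end of dosing, plasma (lithium heparin) was taken from the orbital plexus under isoflurane/oxygen anaesthesia, and urea and creatinine were measured.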

Data set [8] relates to Rattus norvegicus. The data set can be described thus: Toxicity in Wistar Hannover rat kidney assessed as increase in plasma creatinine level at 500 to 2000 umol/kg, po qd administered for 7 days measured on day 7. The data set is classed as organism-based. The conditions noted are these: in vivo, 168 h. The gist of the method: as §2
Data set [9] deals with Rattus norvegicus. The data set is described as follows: Toxicity in Wistar Hannover rat kidney assessed as crystals in urine at 500 to 2000 umol/kg, po qd administered for 7 days measured on day 7. The class given is organism-based. The conditions noted are these: in vivo, 168 h.
In data set [10] the test system is Rattus norvegicus. The data set can be described thus: Toxicity in Wistar Hannover rat kidney assessed as histopathogical changes at 500 to 2000 umol/kg, po qd administered for 7 days measured on day 8 by hematoxylin/eosin staining-based light microscopic analysis. The data set is classed as organism-based. The conditions noted are these: in vivo, 168 h. The essentials: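 Wistar Hannover rats, about 8 weeks old, were gavaged once daily (10 ml/kg) for 7 days. One day after the last dose they were killed by carotid exsanguination under isoflurane/oxygen. Kidneys were fixed in buffered formalin, embedded in paraffin, sectioned, stained with hematoxylin and eosin, and examined by light microscopy.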

Data set [11] can be described thus: Cmax in Wistar Hannover rat at 500 umol/kg, po qd measured on day 1. The conditions noted are these: in vivo.
Data set [12] is described as follows: Cmax in Wistar Hannover rat at 2000 umol/kg, po qd measured on day 1. The conditions noted are these: in vivo.
Data set [13] is described as follows: AUC (0 to 24 hrs) in Wistar Hannover rat at 500 umol/kg, po qd measured on day 1. The conditions noted are these: plasma.
A short description of data set [14]: AUC (0 to 24 hrs) in Wistar Hannover rat at 2000 umol/kg, po qd measured on day 1. The conditions noted are these: plasma.
Data set [15] deals with Rattus norvegicus. The data set can be described thus: Drug metabolism in Wistar Hannover rat assessed as formation of benzene-1,2-disulfonamide metabolite M1 in plasma at 500 umol/kg, po qd administered for 7 days measured on day 7 by radio monitoring method. The data set is classed as ADME, organism-based. The conditions noted are these: in vivo, 168 h.
Data set [16] can be described thus: Drug metabolism in cryopreserved human hepatocytes assessed as amide hydrolysis at 1 to 10 uM by LC-MS analysis. The class given is ADME, cell-based, Hepatocyte. The essentials:
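Hepatocytes at 1 × 10^6 cells/ml in William's medium incubated at 37°C with gentle shaking under 5% CO2. Substrate was at […]. Metabolites were analysed by LC-MS.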

In data set [17] the test system is Rattus norvegicus. The data set can be described thus: Toxicity in Wistar Hannover rat kidney assessed as increase in plasma creatinine level at 435 to 900 umol/kg, po qd administered for 14 days measured on day 14. The data set is classed as organism-based. The conditions noted are these: in vivo, 336 h, in the assay text read “900 umol/kg” for “435 to 900 umol/kg”. The gist of the method: (§3)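 Female Wistar Hannover rats (10 per group), about 8 weeks old, were dosed by oral gavage (10 ml/kg) once daily for 14 days. The compound was given as a solution in 15% (w/v) hydroxypropyl-β-cyclodextrin in 0.2 M meglumine. At the end of dosing, plasma (lithium heparin) was taken from the orbital plexus under isoflurane/oxygen anaesthesia for plasma chemistry.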

The test system of data set [18] is Rattus norvegicus. The data set can be described thus: Toxicity in Wistar Hannover rat kidney assessed as change in plasma chemistry parameter at 435 umol/kg, po qd administered for 14 days measured on day 14. The conditions noted are these: in vivo, 336 h. The class given is organism-based. The essentials:
as §3

Data set [19] concerns Rattus norvegicus. The data set is described as follows: Toxicity in Wistar Hannover rat kidney assessed as crystals in urine at 435 to 900 umol/kg, po qd administered for 14 days measured on day 14. The data set is classed as organism-based. The conditions noted are these: in vivo, 336 h.
Data set [20] can be described thus: Cmax in Sprague-Dawley rat at 10 umol/kg, po qd measured on day 1. The data set is classed as ADME, organism-based. Set-up: dose 10 umol/kg, route oral. The conditions noted are these: in vivo. The essentials: (§4)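 Single-dose PK in male Sprague-Dawley rats (n = 3). Plasma was profiled over time for parent and for the amide-hydrolysis metabolite M1, and AUC0–24 and Cmax were derived. The dosing protocol follows earlier work.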

Data set [21] in a line: Cmax in Sprague-Dawley rat at 435 umol/kg, po qd measured on day 1. The class given is ADME, organism-based. Set-up: dose 435 umol/kg, route oral. The conditions noted are these: in vivo. The gist of the method: (§5)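 Toxicity study 3: 5 female animals per dose group for TK. The compound was given as a solution in 15% (w/v) hydroxypropyl-β-cyclodextrin in 0.2 M meglumine, by oral gavage (10 ml/kg) once daily for 14 days. Blood was microsampled at 2, 4, 6, 7 and 24 h on day 1 and on the last dosing day. Parent only was measured, not M1.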

Data set [22] in a line: Cmax in Sprague-Dawley rat at 900 umol/kg, po qd measured on day 1. The data set is classed as ADME, organism-based. Further details: dose 900 umol/kg, route oral. The conditions noted are these: in vivo. The gist of the method: as §5
The nature of data set [23]: AUC (0 to 24 hrs) in Sprague-Dawley rat at 10 umol/kg, po qd measured on day 1. The data set is classed as ADME, organism-based. The conditions noted are these: plasma. Further details: dose 10 umol/kg, time < 24 hr, route oral. The gist of the method:
as §4

The nature of data set [24]: AUC (0 to 24 hrs) in Sprague-Dawley rat at 435 umol/kg, po qd measured on day 1. The class given is ADME, organism-based. Further details: dose 435 umol/kg, time < 24 hr, route oral. The conditions noted are these: plasma. The gist of the method:
as §5

Data set [25] can be described thus: AUC (0 to 24 hrs) in Sprague-Dawley rat at 900 umol/kg, po qd measured on day 1. The data set is classed as ADME, organism-based. Set-up: time < 24 hr, dose 900 umol/kg, route oral. The conditions noted are these: plasma. The gist of the method: as §5
The nature of data set [26]: Cmax in Sprague-Dawley rat at 435 umol/kg, po qd administered for 14 days measured on day 14. Set-up: dose 435 umol/kg, route oral. The conditions noted are these: in vivo. The class given is ADME, organism-based. The gist of the method:
as §5

Data set [27] can be described thus: Cmax in Sprague-Dawley rat at 900 umol/kg, po qd administered for 14 days measured on day 14. The class given is ADME, organism-based. Set-up: dose 900 umol/kg, route oral. The conditions noted are these: in vivo. The essentials: as §5
Data set [28] can be described thus: AUC (0 to 24 hrs) in Sprague-Dawley rat at 435 umol/kg, po qd administered for 14 days measured on day 14. Set-up: dose 435 umol/kg, time < 24 hr, route oral. The class given is ADME, organism-based. The conditions noted are these: plasma. The gist of the method:
as §5

Data set [29] can be described thus: AUC (0 to 24 hrs) in Sprague-Dawley rat at 900 umol/kg, po qd administered for 14 days measured on day 14. The data set is classed as ADME, organism-based. Further details: dose 900 umol/kg, time < 24 hr, route oral. The conditions noted are these: plasma. The gist of the method: as §5
Data set [30] concerns Rattus norvegicus. The data set can be described thus: Toxicity in Wistar Hannover rat kidney assessed as increase in plasma urea level at 435 to 900 umol/kg, po qd administered for 14 days measured on day 14. The conditions noted are these: in vivo, 336 h. The data set is classed as organism-based. The essentials:
as §3

≈ marks a conversion by molar mass, not a printed value.

By solubility is commonly meant how much of the substance goes into solution per volume. High values mean a readily soluble substance, low ones a poorly soluble substance. For orientation: Cmax means the maximum level reached in the sampled fluid or tissue. For orientation: AUC means concentration integrated over time. Low readings indicate low exposure, high ones high exposure. For orientation: AUC(0-t) means exposure summed from dosing to a finite time, without extrapolation to infinity. On to `NS(=O)(=O)c1ccccc1S(N)(=O)=O`, for which the Drug metabolism result in the data set with Rattus norvegicus [1] is given as “metabolite_detected”. Moreover, in data set [2], the concentration in solution (solubility at 5 h) was 83 µM (≈ 19.6 µg/mL). Besides, the Cmax was found to be 70 µM in data set [3], 80 µM in data set [5], 57 µM in data set [11] and 66 µM in data set [12]. Moreover, the area under the curve (AUC) at 24 h in data set [4] came out at 1300 µM·h; in data set [6], 1250 µM·h. For the same compound, the Activity entry in the data set with Rattus norvegicus [7] was “Non-toxic”; in the data set on Rattus norvegicus [8], “Non-toxic”; with Rattus norvegicus [9], “Toxic”; with Rattus norvegicus [10], “Non-toxic”. In addition, the results for the AUC(0-t) at 24 h in data set [13] and in data set [14] were 1080 µM·h and 1150 µM·h, respectively.
Take `NS(=O)(=O)c1ccccc1S(=O)(=O)N[14C](=O)c1ccc(C#Cc2ccccc2)cc1`: the Drug metabolism result in the data set on Rattus norvegicus [15] is given as “metabolite_detected”.
On to `Cc1cc(C(=O)NS(=O)(=O)c2ccccc2S(N)(=O)=O)ccc1C#CC1CCC1`, for which the Drug metabolism entry in data set [16] is “metabolite_not_detected”. In addition, the Activity result in the data set with Rattus norvegicus [17] was “Toxic”; in the data set with Rattus norvegicus [18], “Non-toxic”; in the data set on Rattus norvegicus [19] it was “Toxic”; with Rattus norvegicus [30] it was “Toxic”. The Cmax in data set [20] was 11 µM; in data set [21], 375 µM; in [22], 540 µM; in data set [26], 415 µM; in data set [27], 480 µM. In addition, the figures for the AUC(0-t) at 24 h in [23], in [24] and in [25] were 58 µM·h, 2220 µM·h and 5030 µM·h, respectively. Besides, the AUC at 24 h is 2520 µM·h in data set [28] and 5000 µM·h in [29].
